Results gathered from unrelated publications.
Lines come from different studies, so protocols differ.
Target: Serine/threonine-protein kinase BRSK2 (BRSK2, Homo sapiens, UniProt Q8IWQ3)
Residues used in one study (Q8IWQ3 1-736): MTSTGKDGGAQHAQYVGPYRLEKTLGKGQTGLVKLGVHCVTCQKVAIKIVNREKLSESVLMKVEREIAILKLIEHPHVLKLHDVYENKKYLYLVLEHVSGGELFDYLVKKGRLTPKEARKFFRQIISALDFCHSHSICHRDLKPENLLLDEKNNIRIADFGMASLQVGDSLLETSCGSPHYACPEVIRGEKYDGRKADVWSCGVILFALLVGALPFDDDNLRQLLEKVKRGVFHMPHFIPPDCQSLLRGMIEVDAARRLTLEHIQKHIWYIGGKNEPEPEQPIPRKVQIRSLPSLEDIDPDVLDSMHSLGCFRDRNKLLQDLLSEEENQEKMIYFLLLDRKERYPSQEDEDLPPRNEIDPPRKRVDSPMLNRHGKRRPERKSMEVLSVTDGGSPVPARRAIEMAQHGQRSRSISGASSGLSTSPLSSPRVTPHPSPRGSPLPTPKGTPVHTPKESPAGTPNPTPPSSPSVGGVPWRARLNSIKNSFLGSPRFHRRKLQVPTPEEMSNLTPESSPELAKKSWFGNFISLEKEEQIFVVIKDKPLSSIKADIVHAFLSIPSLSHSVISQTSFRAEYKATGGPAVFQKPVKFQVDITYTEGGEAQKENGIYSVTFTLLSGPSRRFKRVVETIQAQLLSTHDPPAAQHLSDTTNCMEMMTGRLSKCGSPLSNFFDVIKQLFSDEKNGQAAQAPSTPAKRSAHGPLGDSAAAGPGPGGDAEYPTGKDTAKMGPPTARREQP

| Structure (SMILES) | test | setting | quantity | result |
| --- | --- | --- | --- | --- |
| N#CC1(c2ccccn2)CCN(Cc2cc(C(=O)O)c(=O)n3ccccc23)CC1 | cell-free assay, competition with immobilised ligand | 1 µM | remaining binding | 100% |
| COc1cc(Nc2ncc(F)c(Nc3ccc4c(n3)NC(=O)C(C)(C)O4)n2)cc(OC)c1OC | binding, competition with immobilised ligand | 10 µM | inhibition | 0% |
| Nc1ncc(-c2nc(N3CCOCC3)nc(N3CCOCC3)n2)c(C(F)F)n1 | binding, competition with immobilised ligand | 10 µM | remaining binding | 92% |
| O=c1[nH]c2ccccc2n1C1CCN(Cc2ccc(-c3[nH]c4cc5ncnc5cc4nc3-c3ccccc3)cc2)CC1 | cell-free assay | 0.5 µM | remaining signal | 106% |
| COc1ncccc1-c1cnn2ccc(N3CCN(C(=O)OC(C)C)CC3)nc12 | binding, competition with immobilised ligand | 1 µM | remaining binding | 82% |
| Cc1nn(C)cc1-c1nc2c(N3CCN(Cc4ccc(Cl)cc4)CC3)c(Cl)cnc2[nH]1 | binding, competition with immobilised ligand | 1 µM | remaining binding | 100% |
| Cn1cncc1[C@@](O)(COc1ccc(C#N)cc1-c1ccc(OC(F)(F)F)cc1)c1ccc(C#N)cc1 | cell-free assay, competition with immobilised ligand | 1 µM | remaining binding | 100% |
| CC(C)(C)c1cc(C=C(C#N)C#N)cc(Br)c1O | enzyme activity, inhibitor | 0.5 µM | remaining activity | 94.5% |
